Experimental data pooled from the literature.
Protocols differ between the studies behind these lines.
KIT D816V: Mast/stem cell growth factor receptor Kit (KIT, Homo sapiens, UniProt P10721, D816V)
KIT: Mast/stem cell growth factor receptor Kit (KIT, Homo sapiens, UniProt P10721)

The remaining binding of Nc1ncc(-c2nc(N3CCOCC3)nc(N3CCOCC3)n2)c(C(F)F)n1 is reported as 58% (KIT D816V; binding; competition with immobilised ligand; 10 µM).
The remaining binding of Cc1nn(C)cc1-c1nc2c(N3CCN(Cc4ccc(Cl)cc4)CC3)c(Cl)cnc2[nH]1 is reported as 9.2% (KIT D816V; binding; competition with immobilised ligand; 1 µM).
For Cn1cc(-c2cccc(N3CCc4c(sc5c4CC(C)(C)C5)C3=O)c2CO)cc(Nc2ccncn2)c1=O, the inhibition was -11% (KIT; enzyme activity; inhibitor; 1 µM).
The remaining signal of O=c1[nH]c2ccccc2n1C1CCN(Cc2ccc(-c3[nH]c4cc5ncnc5cc4nc3-c3ccccc3)cc2)CC1 is reported as 91.7% (KIT; cell-free assay; 0.5 µM).
For C=CC(=O)Nc1cccc(CN2C(=O)N(c3c(Cl)c(OC)cc(OC)c3Cl)Cc3cnc(NCCCCN(CC)CC)nc32)c1, the remaining binding was 1.2% (KIT; binding; competition with immobilised ligand; 10 µM).
For C#Cc1n[nH]c2c(-c3cn([C@@H](C)c4ccccc4)c(=O)[nH]c3=O)cc(F)cc12, the inhibition was 0.1% (KIT; enzyme activity; inhibitor; 0.1 µM).
With Cn1cncc1[C@@](O)(COc1ccc(C#N)cc1-c1ccc(OC(F)(F)F)cc1)c1ccc(C#N)cc1 the remaining binding was 100% (Mast/stem cell growth factor receptor Kit (KIT, Homo sapiens, UniProt P10721, A829P); cell-free assay; competition with immobilised ligand; 1 µM).
With COc1ncccc1-c1cnn2ccc(N3CCN(C(=O)OC(C)C)CC3)nc12 the remaining binding was 84% (KIT; binding; competition with immobilised ligand; 1 µM).
With C#Cc1n[nH]c2c(-c3cn(C(C)c4ccccn4)c(=O)[nH]c3=O)cc(F)cc12 (centres unmarked) the inhibition was -6.3% (KIT; enzyme activity; inhibitor; 1 µM).
For Cn1cc(-c2cc(F)cc(N3CCn4c(cc5c4CCCC5)C3=O)c2CO)cc(Nc2ccc(N3CCN(C4COC4)CC3)cn2)c1=O, the inhibition was 5% (KIT; enzyme activity; inhibitor; 0.1 µM).
The inhibition of COCc1c(-c2cc3cc(C)cc(OC)c3s2)c2c(N)ncnn2c1CN1CCNC(=O)C1 is reported as 93.1% (Mast/stem cell growth factor receptor Kit (KIT, Homo sapiens, UniProt P10721, L576P); cell-free assay; competition with immobilised ligand; 1 µM).
